An excerpt weighted towards active compounds, which were near 1.6% of everything screened.
Rpn11 inh: Rpn11 (human) deubiquitinase inhibition; human 26S proteasome, Ub4-pepOG fluorescence polarization; 20S core pre-blocked with epoxomicin; actives 0.59% (n = 360,000); inhibition, % at 20 µM; AID 588493;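 active = inhibition at 20 µM, scaled to each plate's controls, above about 33%, limit read from the data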
SENP1 FRET inh: inhibitors of human SENP1 SUMO protease catalytic domain; Q9P0U3; recombinant SENP1 catalytic domain, CyPet-SUMO1-YPet FRET cleavage; inhibition, % at 10 µM; actives 0.21% (n = 360,000); AID 624204;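 active = inhibition at least 30% at 10 µM, raw YFP signal under a set limit, fluorescence ratio 0.5 to 1.5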;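 note: 0% = enzyme with DMSO and 100% = no enzyme wells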
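Compound: 10 µM single point, 0.5% DMSO; Test system: hSENP1 catalytic domain, recombinant; Timing: 50 min reaction at room temperature; Technique: FRET, CFP and YFP emission; Control set: no-enzyme wells low, DMSO-plus-enzyme wells high control.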
HNF4A DNA FP: change in binding of human HNF4 alpha to DNA; HNF4a-FITC DNA binding, fluorescence polarization, 1 h; activity change, % at 10 µM; AID 1224865; P41235; actives 0.3% (n = 360,000); in the data active = activity change above about 30%, passing the limit was not always enough
TPT1 inh: blocks Candida albicans tRNA 2'-phosphotransferase. recombinant caTPT1, FP RNA substrate dephosphorylation. inhibition, % at 5 µM. actives 0.81% (n = 300,000);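 active = inhibition above the mean of all tested compounds plus 3 SD, set per screening campaign, cut at about 24% in these data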;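 note: plate controls were DMSO alone for no effect and ferristatin control at 100 nM for full effect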
CSN deneddyl inh: inhibitors of human CSN-mediated cullin deneddylation. Q92905. Purified CSN, SCF-Nedd8-OG deneddylation, fluorescence polarization. inhibition, % at 12.5 µM. actives 0.38% (n = 360,000). AID 651999;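 active = pattern-corrected inhibition above about 35%, with an unprinted fluorescence ratio check between 0.5 and 1.5, limit read from the data, passing the limit was not always enough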;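 note: 0% = enzyme with substrate and 100% = substrate without enzyme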
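Assay system: HEK293T-derived human Csn5 enzyme; quantity: 0.24 nM enzyme; medium: Tris/NaCl/DTT buffer, pH 7.5; also added: substrate SCFSkp2-Nedd8OG, 10 nM; doses: 12.5 µM compound; schedule: 90 min reaction at room temperature; signal: FP; read-out: % inhibition of substrate cleavage by Csn5; benchmarks: substrate-only high control, full reaction low control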
Rpn11 confirm: confirmation of human proteasome Rpn11 inhibitors; shares compounds with Rpn11 inh; purified human 26S proteasome, Ub4-pepOG fluorescence polarization; proteasome pretreated with epoxomicin; inhibition, % at 20 µM; actives 29% (n = 1,900); AID 602318
MMP-2 counter: counter-screen for RPN11 inhibitors: inhibition of human MMP-2 | shares compounds with Rpn11 inh | recombinant MMP-2, FRET peptide cleavage fluorescence | inhibition, % at 20 µM | actives 4% (n = 1,900);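 note: human MMP-2 activated beforehand with APMA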
Thrombin inh: thrombin (bovine) inhibition counter-screen; shares compounds with Rpn11 inh; bovine thrombin cleavage of Ub4-pepOG, fluorescence polarization; inhibition, % at 20 µM; actives 13% (n = 1,900); AID 602333;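 active = mean inhibition at least 40% at 20 µM, or signal 3 deviations below plate average, so some actives read negative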;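 note: plate controls were thrombin with DMSO for no effect and buffer wells lacking thrombin for full effect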
Target sequence (P00735 whole entry, looked up): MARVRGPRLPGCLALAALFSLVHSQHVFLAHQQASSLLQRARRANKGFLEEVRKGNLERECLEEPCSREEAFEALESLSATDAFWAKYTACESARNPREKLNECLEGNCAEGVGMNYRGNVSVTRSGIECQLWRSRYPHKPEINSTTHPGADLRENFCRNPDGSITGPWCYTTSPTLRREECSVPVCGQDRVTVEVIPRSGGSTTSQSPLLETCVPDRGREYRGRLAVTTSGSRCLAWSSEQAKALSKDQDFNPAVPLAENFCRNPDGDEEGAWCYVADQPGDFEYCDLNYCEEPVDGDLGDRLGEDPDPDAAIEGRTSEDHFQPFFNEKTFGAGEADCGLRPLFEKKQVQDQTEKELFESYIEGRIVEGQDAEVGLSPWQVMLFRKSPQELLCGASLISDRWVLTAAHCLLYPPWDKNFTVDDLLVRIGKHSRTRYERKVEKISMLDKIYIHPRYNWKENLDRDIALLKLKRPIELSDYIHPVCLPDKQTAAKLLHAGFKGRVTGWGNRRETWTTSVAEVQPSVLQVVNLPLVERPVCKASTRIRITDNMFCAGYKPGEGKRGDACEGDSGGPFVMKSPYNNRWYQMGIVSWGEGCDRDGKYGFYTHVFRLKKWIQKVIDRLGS
The depositor's hits bear a star; · = no result shown; + = active, no number. Cut-off read from the data, not from the text of the source, unless noted: active = inhibition above about 40%; inactive = the rest.

SMILES | Rpn11 inh | SENP1 FRET inh | HNF4A DNA FP | TPT1 inh | CSN deneddyl inh | Rpn11 confirm | MMP-2 counter | Thrombin inh
O=C1C=C(c2ccc(Oc3ccccc3)cc2)C[C@@H](c2ccc3c(c2)OCO3)C1 | 1 | 0 | 4 | · | -3 | · | · | ·
COC(=O)c1ccccc1NC(=O)CN1CCN(Cc2ccccc2)CC1 | 37* | -1 | -28 | 6 | -1 | -24 | 6 | -26
Oc1c(CN2CCCCC2)cc(COCc2ccccc2)c2cccnc12 | 76* | -3 | -2 | -2 | 4 | 39 | 30 | -11
CCN1CC(O)=C(c2nc3ccccc3s2)C1=N | 99* | -15 | 22 | -6 | -2 | 4 | -41 | -5
O=C(Nc1nnc(Cc2c[nH]c3ccccc23)s1)c1ccc(Cl)cc1Cl | 42* | -33 | 16 | 20 | -5 | 29 | 0 | 10
Cc1nc(SCC(=O)Nc2ccccn2)n[nH]1 | -3 | 1 | 3 | -3 | 3 | · | · | ·
O=C(COC(=O)c1ccc(O)cc1)Nc1ccc(N2CCCCC2)cc1 | 56* | 1 | -3 | -2 | 3 | 1 | 2 | -2
Cc1ccc(-c2cc3c(N=O)c4ccccc4c-3n[nH]2)cc1 | 69* | -1 | 8 | -2 | 25 | 20 | 4 | -15
Cc1cc(/C=c2/sc3nc4ccccc4n3c2=O)c(C)n1-c1ccccn1 | 33 | -22 | 7 | 5 | 4 | · | · | ·
COc1ccc(CCN(C)C(=O)CSc2nc3ncc(Cl)cc3[nH]2)cc1OC | -4 | -1 | -1 | -2 | 2 | · | · | ·
Cc1ccc(C(=O)CSc2nc(N)cc(=O)[nH]2)cc1C | 2 | 0 | -2 | -2 | -7 | · | · | ·
COc1ccc(N(CC(=O)NC2CCCC2)C(=O)c2ccc(C)s2)cc1OC | -3 | 0 | 2 | 2 | 1 | · | · | ·
CC(=O)Oc1ccc(C#C/C=C2\c3ccccc3C(=O)N2c2ccccc2)cc1 | 72* | -44 | 27 | · | 6 | 51* | -1 | -87
C=CCc1ccc(OCC(O)CN2CCN(c3ccccc3)CC2)c(OC)c1 (centres undefined) | -8 | -2 | 0 | 0 | -3 | · | · | ·
O=C(Nc1nc2ccc(S(=O)(=O)N3CCCCC3)cc2s1)c1cccnc1 | 54* | -27 | 7 | 4 | 2 | 6 | -9 | -2
COc1cccc2sc(Nc3nc4ccc(NC(C)=O)cc4s3)nc12 | 41* | -7 | 28 | 0 | 27 | 25 | 2 | 2
Clc1ccc2c(N/N=C/c3ccccc3Br)ccnc2c1 | 5 | -4 | 11 | -2 | 6 | · | · | ·
CC12CC3(C)CC(C)(C1)CC(C(=O)Nc1nn[nH]n1)(C2)C3 | 6 | 2 | 2 | -2 | -2 | · | · | ·
N#CCC(=O)Nc1ccc(C(=O)OCC(=O)c2ccc3c(c2)NC(=O)CO3)cc1 | 45* | -23 | 8 | · | 16 | 21 | -3 | 25
CC(Nc1ccc(Br)cn1)c1cc(Cl)ccc1O (centres undefined) | 73* | 0 | 30 | · | -6 | 6 | 8 | 4
COc1cc([N+](=O)[O-])cc(/C=N/NC(=O)c2ccc(NC(=O)c3ccc(C)cc3)cc2)c1O | 42* | -28 | -5 | · | -7 | 26 | 14 | 4
C#CC1CCCCC1NC(=O)Nc1cnccc1C(F)(F)F (centres undefined) | 4 | 1 | 2 | 1 | -4 | · | · | ·
N#C/C(=C/c1ccc(OC(=O)c2ccc(Br)s2)cc1)c1nc2ccccc2[nH]1 | 32 | -27 | -9 | · | 23 | · | · | ·
CN(C)CCNC(=O)/C(=C/c1ccc(-c2ccc(Cl)cc2Cl)o1)NC(=O)c1ccccc1 | 15 | -17 | 3 | 3 | 8 | · | · | ·
COc1nc(N)c(S(=O)(=O)c2ccccc2C)cc1C#N | 20 | -166 | 5 | 11 | 1 | · | · | ·
SMILES | Rpn11 inh | SENP1 FRET inh | HNF4A DNA FP | TPT1 inh | CSN deneddyl inh | Rpn11 confirm | MMP-2 counter | Thrombin inh
CCOc1ccc(/C=C2/SC(=S)N(CCC(=O)Nc3ccc(C(=O)O)cc3)C2=O)cc1 | 79* | -27 | -2 | -6 | 24 | -10 | -2 | 2
CCCCNC(=O)C1(C)CCCCN1C(=O)c1ccc(C#N)cc1 (centres undefined) | -5 | 0 | 1 | · | -6 | · | · | ·
Cc1n[nH]c(=S)n1/N=C/c1cccc(OCc2ccccc2)c1 | 5 | 2 | 2 | -1 | -4 | · | · | ·
Cc1cc(-c2ccc(S(=O)(=O)N(C)c3ccc(C)c(C)c3)s2)on1 | 40* | -2 | 1 | -1 | 3 | 43* | 9 | 40*
O=C1/C(=C\c2ccco2)SC(=S)N1C1CCCCC1 | · | · | · | 5 | · | · | · | ·
S=c1[nH]nc(C2CCCCC2)n1/N=C/c1ccc(Br)cc1 | -1 | 1 | -3 | -1 | -7 | · | · | ·
COc1ccc(/C=C2\SC(=S)N(CCCC(=O)Nc3ccc(C(=O)O)cc3)C2=O)cc1OC | 56* | -6 | 21 | 23 | 8 | 67* | -24 | 52*
Cc1cccc(C)c1N/C=C/c1onc(C)c1[N+](=O)[O-] | -3 | -50 | -1 | 6 | 3 | · | · | ·
Cc1ccnc2nc(C(=O)Nc3ccc(N4CCOCC4)cc3)nn12 | 133* | -1 | 7 | -2 | 0 | -5 | -49 | -10
COc1cc(C)ccc1S(=O)(=O)NC(=O)C1(C)CCN1C(=O)Cc1ccccc1Cl (centres undefined) | -7 | 2 | 0 | · | -3 | · | · | ·
CCOc1ccccc1N(CC(=O)NC1CCCC1)C(=O)CNC(=O)c1cccs1 | 0 | 0 | 2 | -2 | 2 | · | · | ·
O=C(Nc1ccc2oc(-c3ccncc3)nc2c1)c1ccc(Br)o1 | 76* | -6 | 1 | -3 | 6 | -13 | 8 | -24
Cc1ccc(Cn2ccc(NC(=O)c3cc(-c4ccccc4)on3)n2)cc1 | -1 | 0 | -3 | 1 | 4 | · | · | ·
CCOC(=O)C1=NN(C(=O)c2ccc(OC)cc2)C(O)(c2ccc(Cl)cc2)C1 (centres undefined) | 0 | 20 | 1 | 1 | 5 | · | · | ·
CCN(CC)c1ccc2cc(-c3nc4ccccc4[nH]3)c(=O)oc2c1 | -9 | -21 | -87 | -7 | -72 | · | · | ·
O=C(COC(=O)CCN1C(=O)/C(=C\C=C\c2ccccc2)SC1=S)Nc1ccc(Br)cc1 | 59* | 0 | 19 | 13 | 10 | 23 | -13 | -32
